Results gathered from unrelated publications.
Lines come from different studies, so protocols differ.
Target: Homeodomain-interacting protein kinase 3 (HIPK3, Homo sapiens, UniProt Q9H422)

| SMILES | effect on | mode | method | concentration | measurement | result |
| --- | --- | --- | --- | --- | --- | --- |
| NS(=O)(=O)c1cc(NC(=O)Cc2ccccc2)ccc1Oc1cccc(Cl)c1 | cell-free assay | – | competition with immobilised ligand | 1 µM | remaining binding | 84% |
| O=C(Nc1cnn(-c2csc(C(=O)NC3COC3)c2)c1)Nc1c(F)cccc1Cl | enzyme activity | inhibitor | – | 5 µM | remaining activity | 98.8% |
| Nc1ncnc2occ(-c3ccc(NC(=O)Nc4cc(C(F)(F)F)ccc4F)cc3)c12 | cell-free assay | inhibitor | – | 20 µM | remaining signal | 0.7% |
| O=C(O)c1ccc2c(c1)nc(Nc1cccc(F)c1)c1ccncc12 | enzyme activity | inhibitor | radiometric | 1 µM | remaining activity | 10% |
| COc1cc2ncnc(Nc3ccc(F)c(Cl)c3)c2cc1OCCCN1CCOCC1 | cell-free assay | – | – | 0.5 µM | remaining signal | 103% |
| CC/C(=N\NC(=O)NCc1cccc(O)c1)c1ccc(O)c(C)c1O | enzyme activity | inhibitor | – | 0.1 µM | inhibition | 2.5% |
| COc1cccc(CCNc2nc3cc(C(=O)O)ccc3c3cncnc23)c1 | enzyme activity | inhibitor | radiometric | 1 µM | remaining activity | 27% |
| CNC(=O)Nc1ccc2c(c1)[C@@]1(CC2)OC(=O)N(CC(=O)N(Cc2ccc(F)cc2)[C@@H](C)C(F)(F)F)C1=O | cell-free assay | – | competition with immobilised ligand | 1 µM | remaining binding | 90% |
| N#CCCc1ccc2c(c1)-c1[nH]c3ccc([N+](=O)[O-])cc3c1CC(=O)N2 | cell-free assay | – | – | 0.5 µM | remaining signal | 104% |
| CCCS(=O)(=O)Nc1ccc(F)c(C(=O)c2c[nH]c3ncc(-c4ccc(Cl)cc4)cc23)c1F | enzyme activity | inhibitor | – | 1 µM | inhibition | < 10% |
| O=C(NCc1ncc(C(F)(F)F)cc1Cl)c1ccc2c(c1)C1(CCS(=O)(=O)CC1)[C@H](C1CC1)N2S(=O)(=O)c1ccc(F)cc1 | cell-free assay | – | competition with immobilised ligand | 1 µM | remaining binding | 82% |
| O=C(O)c1ccc2c(c1)nc(Nc1ccccc1Cl)c1ncncc12 | enzyme activity | inhibitor | radiometric | 1 µM | remaining activity | 17% |
| COc1cc(-c2cc(-c3ccc(N4CCNCC4)cc3)cnc2C)cc(OC)c1OC | enzyme activity | inhibitor | – | 0.1 µM | inhibition | 1% |
| N#Cc1cccc(Nc2nc3cc(C(=O)O)ccc3c3cncnc23)c1 | enzyme activity | inhibitor | radiometric | 1 µM | remaining activity | 8% |
| COc1cccc(CNC(=O)c2nc3scc(COCc4ccc(C(=O)O)cc4)c3c(=O)[nH]2)c1 | cell-free assay | – | competition with immobilised ligand | 1 µM | remaining binding | 73.7% |
| COc1cc2ncnc(Nc3ccc(Oc4ccccc4)cc3C)c2cc1OC | enzyme activity | inhibitor | – | 1 µM | inhibition | 3% |
| Cc1ccc(Nc2nccc(N(C)c3ccc4c(C)n(C)nc4c3)n2)cc1S(N)(=O)=O | enzyme activity | inhibitor | – | 10 µM | inhibition | 20% |
| N#Cc1cccc(Nc2nc3cc(C(=O)O)ccc3c3cnccc23)c1 | enzyme activity | inhibitor | radiometric | 1 µM | remaining activity | 13% |
| COc1ccc2c(O[C@@H]3C[C@H]4C(=O)N[C@]5(C(=O)O)CC5/C=C\CCCCC[C@H](NC(=O)OC5CCCC5)C(=O)N4C3)cc(-c3csc(NC(=O)C(C)C)n3)nc2c1C (stereo partly drawn) | cell-free assay | – | competition with immobilised ligand | 1 µM | remaining binding | 83% |
| FC(F)(F)Oc1cccc(-c2cnc3ccc(-c4ccncc4)nn23)c1 | enzyme activity | inhibitor | radiometric | 1 µM | activity vs control | 44% |
| O=C1Nc2ccc(Cl)cc2C1=Cc1cc(Cl)c(O)c(Cl)c1 | cell-free assay | – | – | 0.5 µM | remaining signal | 91.5% |
| CCN(CC)CCNC(=O)c1c(C)[nH]c(/C=C2\C(=O)Nc3ccc(F)cc32)c1C | enzyme activity | inhibitor | – | 10 µM | inhibition | 82% |
| O=C(O)c1ccc2c(c1)nc(Nc1ccc(Cl)cc1)c1ncncc12 | enzyme activity | inhibitor | radiometric | 1 µM | remaining activity | 7% |
| Cc1ccc(NC(=O)c2ccc(C)c(C(F)(F)F)c2)cc1C#Cc1nn(C2CCC(O)CC2)c2ncnc(N)c12 (stereo not drawn) | cell-free assay | – | – | 10 µM | remaining signal | 81% |
| Cc1nc(Cc2cccc(C(F)(F)F)c2)sc1-c1ccc(C(N)=O)nc1 | cell-free assay | – | competition with immobilised ligand | 1 µM | remaining binding | 100% |
| O=C(O)c1ccc2c(c1)nc(NCCc1cccc(Cl)c1)c1ccncc12 | enzyme activity | inhibitor | radiometric | 1 µM | remaining activity | 29% |
| CC(C)CC(=O)N1CCc2nc(-c3ccc(Br)cc3)nc(N(C)Cc3ccccc3)c2C1 | cell-free assay | – | competition with immobilised ligand | 0.1 µM | remaining binding | 100% |
| O=C(O)c1ccc2c(c1)nc(Nc1ccccc1)c1ncncc12 | enzyme activity | inhibitor | radiometric | 1 µM | remaining activity | 13% |
| CN([C@@H]1CCc2c(CC(=O)O)c3ccccc3n2C1)S(=O)(=O)c1ccc(F)cc1 | cell-free assay | – | competition with immobilised ligand | 1 µM | remaining binding | 71% |
| Cn1c(=O)n(-c2ccc(C(C)(C)C#N)cc2)c2c3cc(-c4cnc5ccccc5c4)ccc3ncc21 | enzyme activity | inhibitor | – | 10 µM | remaining activity | 102% |
